How the values were obtained:
[1] = biological target: T1, Adrenergic receptor alpha-1 (Rattus norvegicus, UniProt P15823+P23944+P43140); test: Inhibition of [3H]prazosin binding to Alpha-1 adrenergic receptor from rat cortex
T1 sequence (P15823 whole entry): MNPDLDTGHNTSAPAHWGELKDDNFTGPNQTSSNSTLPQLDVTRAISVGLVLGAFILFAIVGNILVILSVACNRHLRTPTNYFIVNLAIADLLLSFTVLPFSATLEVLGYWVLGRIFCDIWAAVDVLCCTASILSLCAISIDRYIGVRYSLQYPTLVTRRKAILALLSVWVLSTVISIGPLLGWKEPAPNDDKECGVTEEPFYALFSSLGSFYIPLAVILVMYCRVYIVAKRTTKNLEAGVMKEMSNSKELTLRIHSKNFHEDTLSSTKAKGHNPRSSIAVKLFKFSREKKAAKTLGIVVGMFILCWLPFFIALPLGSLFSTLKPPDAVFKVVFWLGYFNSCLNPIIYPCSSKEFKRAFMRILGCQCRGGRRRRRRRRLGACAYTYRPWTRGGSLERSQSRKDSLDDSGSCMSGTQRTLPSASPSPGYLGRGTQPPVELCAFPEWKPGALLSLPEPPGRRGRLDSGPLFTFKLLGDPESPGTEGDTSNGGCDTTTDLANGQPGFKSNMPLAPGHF
T1 sequence (P23944 whole entry): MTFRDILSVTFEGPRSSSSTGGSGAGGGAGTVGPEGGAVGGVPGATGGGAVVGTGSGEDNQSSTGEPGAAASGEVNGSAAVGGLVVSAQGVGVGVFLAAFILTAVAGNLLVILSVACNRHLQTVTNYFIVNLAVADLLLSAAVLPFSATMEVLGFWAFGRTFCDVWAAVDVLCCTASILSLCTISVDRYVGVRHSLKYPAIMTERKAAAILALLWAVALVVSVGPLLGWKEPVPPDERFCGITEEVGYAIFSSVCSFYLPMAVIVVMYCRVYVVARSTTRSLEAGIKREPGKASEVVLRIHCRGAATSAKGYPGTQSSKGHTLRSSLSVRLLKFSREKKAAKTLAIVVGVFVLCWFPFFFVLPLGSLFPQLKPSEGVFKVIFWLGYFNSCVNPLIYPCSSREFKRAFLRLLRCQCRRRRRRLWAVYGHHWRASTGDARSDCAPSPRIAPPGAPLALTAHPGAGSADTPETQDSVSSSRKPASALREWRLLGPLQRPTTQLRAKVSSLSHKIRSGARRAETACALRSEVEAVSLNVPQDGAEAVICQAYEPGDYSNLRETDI
T1 sequence (P43140 whole entry): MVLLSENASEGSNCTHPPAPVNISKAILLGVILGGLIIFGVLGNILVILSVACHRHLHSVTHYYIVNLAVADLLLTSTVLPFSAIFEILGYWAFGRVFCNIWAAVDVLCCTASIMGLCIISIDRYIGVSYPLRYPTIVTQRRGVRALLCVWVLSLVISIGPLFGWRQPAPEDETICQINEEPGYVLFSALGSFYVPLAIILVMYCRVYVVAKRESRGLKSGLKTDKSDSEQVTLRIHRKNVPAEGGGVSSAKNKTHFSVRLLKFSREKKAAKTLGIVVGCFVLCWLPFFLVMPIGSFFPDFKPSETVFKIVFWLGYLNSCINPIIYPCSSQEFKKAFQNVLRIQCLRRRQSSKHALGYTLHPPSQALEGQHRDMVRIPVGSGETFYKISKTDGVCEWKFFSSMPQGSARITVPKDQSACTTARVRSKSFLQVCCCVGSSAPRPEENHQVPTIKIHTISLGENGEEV
How it was run: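 Prepared membranes resuspended in 50 mM Tris-HCl pH 7.7 with 10 µM pargyline and 0.1% ascorbic acid. [3H]prazosin 0.2 nM final, 30 min, 25 °C; nonspecific binding with 3 µM phentolamine. Bound ligand collected on GF/B filters, counted by liquid scintillation. Ki derived from IC50 of dose-inhibition curves; mean ± SD of three separate experiments.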

[2] = biological target: T2, 5-hydroxytryptamine receptor 1A (Rattus norvegicus, UniProt P19327); test: Inhibition of [3H]8-OH-DPAT binding to 5-hydroxytryptamine 1A receptor from rat hippocampus; type: tissue-based
T2 sequence (P19327 whole entry): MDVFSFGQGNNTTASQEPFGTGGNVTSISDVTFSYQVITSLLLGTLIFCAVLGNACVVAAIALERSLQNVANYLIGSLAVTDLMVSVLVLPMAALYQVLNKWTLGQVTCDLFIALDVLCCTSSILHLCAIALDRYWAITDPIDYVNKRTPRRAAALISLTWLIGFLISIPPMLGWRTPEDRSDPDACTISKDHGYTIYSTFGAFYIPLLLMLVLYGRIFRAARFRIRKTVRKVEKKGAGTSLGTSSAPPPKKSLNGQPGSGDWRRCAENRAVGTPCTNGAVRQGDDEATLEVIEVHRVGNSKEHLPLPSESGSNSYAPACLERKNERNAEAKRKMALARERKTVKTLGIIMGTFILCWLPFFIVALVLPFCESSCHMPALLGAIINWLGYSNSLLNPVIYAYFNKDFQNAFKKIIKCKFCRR
How it was run: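 Membranes: tissue homogenized in ice-cold 50 mM Tris-HCl pH 7.4, spun 50000g, preincubated 37 °C 10 min, washed. Incubation buffer 50 mM Tris-HCl pH 7.7, 10 µM pargyline, 4 mM CaCl2. [3H]8-OH-DPAT 1 nM final, 30 min, 25 °C; nonspecific with 10 µM 5-HT. Stopped by GF/B filtration, scintillation counting. IC50 from dose-inhibition curves, converted to Ki; mean ± SD of three experiments.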

D(1A) dopamine receptor = D(1A) dopamine receptor (Rattus norvegicus, UniProt P18901); test: Inhibition of [3H]SCH-23390 binding to Dopamine receptor D1 from rat striatum
Chain of D(1A) dopamine receptor (P18901 whole entry): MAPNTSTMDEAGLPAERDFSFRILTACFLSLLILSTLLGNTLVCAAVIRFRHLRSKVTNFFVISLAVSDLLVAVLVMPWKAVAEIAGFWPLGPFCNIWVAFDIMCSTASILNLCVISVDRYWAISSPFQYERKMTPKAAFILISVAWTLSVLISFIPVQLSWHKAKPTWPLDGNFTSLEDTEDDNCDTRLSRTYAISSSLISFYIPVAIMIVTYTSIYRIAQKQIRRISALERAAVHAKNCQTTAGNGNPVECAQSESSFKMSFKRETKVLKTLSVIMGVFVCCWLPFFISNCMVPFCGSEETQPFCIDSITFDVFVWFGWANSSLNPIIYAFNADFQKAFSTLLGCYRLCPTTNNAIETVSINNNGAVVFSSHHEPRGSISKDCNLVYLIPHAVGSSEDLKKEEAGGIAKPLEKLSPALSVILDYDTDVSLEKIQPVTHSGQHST
How it was run: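 Ligand was [3H]SCH23390 at 0.4 nM final, 15 min, 25 °C; nonspecific binding defined with 10 µM (-)-cis-flupentixol. Filtration on GF/B, liquid scintillation counting. IC50 fitted, Ki derived; mean ± SD, n=3.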

Rattus norvegicus [3] = organism: Rattus norvegicus; test: Relative binding affinity for Dopamine D1 and Alpha-1 adrenergic receptors
Rattus norvegicus [4] = organism: Rattus norvegicus; test: Relative binding affinity for Dopamine D2 and Alpha-1 adrenergic receptors
[5] = biological target: Serotonin 1a (5-HT1a) receptor/Adrenergic receptor alpha-1 (Rattus norvegicus) (UniProt P15823+P23944+P43140+P19327); test: Relative binding affinity for 5-hydroxytryptamine 1A and Alpha-1 adrenergic receptors; type: protein assay
D(2) dopamine receptor = D(2) dopamine receptor (Rattus norvegicus, UniProt P61169); test: Inhibition of [3H]spiperone binding to Dopamine receptor D2 from rat striatum
Chain of D(2) dopamine receptor (P61169 whole entry): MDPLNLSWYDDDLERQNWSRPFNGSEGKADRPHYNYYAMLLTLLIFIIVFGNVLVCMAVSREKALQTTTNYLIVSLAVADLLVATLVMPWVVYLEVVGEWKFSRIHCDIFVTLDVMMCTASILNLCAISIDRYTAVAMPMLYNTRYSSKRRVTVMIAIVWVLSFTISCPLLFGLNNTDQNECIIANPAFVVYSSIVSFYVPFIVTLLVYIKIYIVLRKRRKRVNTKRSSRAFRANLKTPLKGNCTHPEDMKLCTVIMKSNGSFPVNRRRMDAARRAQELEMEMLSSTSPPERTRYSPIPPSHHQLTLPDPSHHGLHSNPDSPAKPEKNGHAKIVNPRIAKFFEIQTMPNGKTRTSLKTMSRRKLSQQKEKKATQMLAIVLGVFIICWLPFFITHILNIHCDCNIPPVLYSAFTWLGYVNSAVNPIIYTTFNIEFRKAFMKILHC
How it was run: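 Membrane incubation in 50 mM Tris-HCl pH 7.1 with 10 µM pargyline, 120 mM NaCl, 5 mM KCl, 2 mM CaCl2, 1 mM MgCl2 and 0.1% ascorbic acid. [3H]spiperone 0.2 nM final, 15 min at 37 °C; 100 µM (-)-sulpiride for nonspecific binding. Vacuum filtration through GF/B, scintillation counting; Ki from IC50 of dose-inhibition curves, mean ± SD of three runs.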

Ki [1]	Ki [2]	Ratio [5]	SMILES	Ki (D(1A) dopamine receptor)	Ratio (Rattus norvegicus [3])	Ratio (Rattus norvegicus [4])	Ki (D(2) dopamine receptor)
62.37 nM	130 nM	2.1	O=c1[nH]c2cc(-c3ccccc3)[nH]c2c(=O)n1CCCN1CCN(c2ccccc2Cl)CC1				
0.76 nM	16.1 nM	21	COc1ccccc1N1CCN(CCn2c(=O)[nH]c3cc(-c4ccccc4Cl)[nH]c3c2=O)CC1				
19.32 nM	16.9 nM	0.87	COc1ccccc1N1CCN(CCn2c(=O)[nH]c3cc(-c4cccc(Cl)c4)[nH]c3c2=O)CC1				
0.94 nM	559 nM	594	O=c1[nH]c2cc[nH]c2c(=O)n1CCN1CCN(c2ccccc2Cl)CC1	> 10000 nM	> 10000	343	322 nM
59.78 nM	376 nM	6.3	O=c1[nH]c2cc[nH]c2c(=O)n1CCCN1CCN(c2ccccc2Cl)CC1				
0.52 nM	24 nM	46	COc1ccccc1N1CCN(CCn2c(=O)[nH]c3cc(-c4ccccc4)[nH]c3c2=O)CC1				
28.01 nM	193 nM	6.9	COc1ccccc1N1CCN(CCCn2c(=O)[nH]c3cc[nH]c3c2=O)CC1				
47.88 nM	83 nM	1.73	COc1ccccc1N1CCN(CCCn2c(=O)[nH]c3cc(-c4ccc(C)cc4)[nH]c3c2=O)CC1				
2.31 nM	651 nM	282	COc1ccccc1N1CCN(CCn2c(=O)[nH]c3cc[nH]c3c2=O)CC1				
1.23 nM	22.4 nM	18	COc1ccccc1N1CCN(CCCn2c(=O)[nH]c3cc(-c4ccccc4)[nH]c3c2=O)CC1				
1.08 nM	35 nM	32	O=c1[nH]c2cc(-c3ccccc3)[nH]c2c(=O)n1CCN1CCN(c2ccccc2Cl)CC1				
		238	COc1ccccc1N1CCN(CCn2c(=O)[nH]c3c([nH]c4ccccc43)c2=O)CC1				

SMILES	Ki [1]	Ki [2]	Ratio [5]	Ki (D(1A) dopamine receptor)	Ratio (Rattus norvegicus [3])	Ratio (Rattus norvegicus [4])	Ki (D(2) dopamine receptor)
Cc1ccc(-c2cc3[nH]c(=O)n(CCN4CCN(c5ccccc5Cl)CC4)c(=O)c3[nH]2)cc1	17.26 nM	> 10000 nM	> 500	> 10000 nM	> 500	> 500	> 10000 nM
COc1ccccc1N1CCN(CCn2c(=O)[nH]c3cc(-c4ccc(Cl)cc4)[nH]c3c2=O)CC1	7.68 nM	> 10000 nM	> 1000	> 10000 nM	> 1000	0.47	3.64 nM
COc1ccc(-c2cc3[nH]c(=O)n(CCN4CCN(c5ccccc5Cl)CC4)c(=O)c3[nH]2)cc1	3.4 nM	> 10000 nM	> 2500	> 10000 nM	> 2500	0.65	2.23 nM
O=c1[nH]c2cc(-c3ccc(Cl)cc3)[nH]c2c(=O)n1CCN1CCN(c2ccccc2Cl)CC1	11.7 nM	> 10000 nM	> 800	> 10000 nM	> 800	> 800	> 10000 nM
Cc1ccc(-c2cc3[nH]c(=O)n(CCCN4CCN(c5ccccc5Cl)CC4)c(=O)c3[nH]2)cc1	110.1 nM	> 10000 nM	> 90				
COc1ccccc1N1CCN(CCn2c(=O)[nH]c3cc(-c4ccc(C)cc4)[nH]c3c2=O)CC1	2.05 nM	> 10000 nM	> 4500	> 10000 nM	> 4500	9.7	19.9 nM
O=c1[nH]c2cc(-c3ccccc3Cl)[nH]c2c(=O)n1CCN1CCN(c2ccccc2Cl)CC1	0.46 nM	> 10000 nM	> 20000	> 10000 nM	> 20000	60	27.8 nM
O=c1[nH]c2c([nH]c3ccccc32)c(=O)n1CCN1CCN(c2ccccc2Cl)CC1	0.53 nM	> 10000 nM	> 15000				
COc1ccc(N2CCN(CCn3c(=O)[nH]c4cc(-c5ccccc5)[nH]c4c3=O)CC2)cc1	> 10000 nM	> 10000 nM					

Reference: ChEMBL document CHEMBL1144410, “Synthesis of 3-arylpiperazinylalkylpyrrolo[3,2-d]pyrimidine-2,4-dione derivatives as novel, potent, and selective alpha1-adrenoceptor ligands” (J Med Chem, 2005)
